{"source": "paper PMC8760560", "about": "(iScience, 2021)", "key": {"[1]": {"tested_on": "mouse embryonic stem (ES) cells", "settings": "100 μM; ref Wei et al., 2012; cited from earlier work"}, "[2]": {"tested_on": "cADPR-evoked Ca^2+ release", "assay": "cADPR-evoked Ca2+ release in sea urchin egg homogenate", "format": "biochemical, Strongylocentrotus purpuratus", "settings": "for mode of inhibition of cADPR action: cADPR concentration-response curves at increasing inhibitor concentrations; for inhibition of cADPR-evoked Ca2+ signals: primary screen, 6 min preincubation", "outline": "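Primary screen in S. purpuratus egg homogenate, loaded with Ca2+ and 3 μM fluo-3 at 17°C and diluted stepwise to 1.25% over 3 h. Fluo-3 was read at ex 485/em 525 nm. Library compounds at 25 μM final were preincubated for 6 min (35 cycles), then cADPR 300 nM final was added. Screens ran in singlicate or duplicate, with Z' calculated from vehicle and cADPR responses.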"}, "[3]": {"tested_on": "NAADP-evoked Ca^2+ release", "settings": "data from a recent screen against NAADP action; ref Gunaratne et al., 2018; cited from earlier work"}, "[4]": {"tested_on": "RyRs (ryanodine-evoked Ca^2+ release)", "assay": "ryanodine-evoked Ca2+ release in sea urchin egg homogenate", "format": "biochemical, Strongylocentrotus purpuratus", "settings": "ryanodine 100 μM", "outline": "(§1)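 Fluo-3-loaded S. purpuratus egg homogenate (1.25%, pH 7.2 intracellular-like medium, 17°C loading) was preincubated with increasing test compound concentrations. Release was then evoked by cADPR 300 nM, caffeine 15 mM or ryanodine 100 μM, with fluorescence read at ex 485/em 525 nm. Concentration-response data came from three independent biological experiments with four technical replicates each.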"}, "RyR1": {"target": "RyR1 (Sus scrofa, UniProt P16960)", "assay": "[3H]-ryanodine binding to skeletal SR vesicles", "design": "species or system porcine", "outline": "(§2)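 Porcine SR vesicles, skeletal (1 mg/mL, 10 nM [3H]-ryanodine) and cardiac (3 mg/mL, 7.5 nM [3H]-ryanodine), were incubated for 3 h at 37°C with test compound or 0.02% DMSO. The pH 7.0 K-PIPES buffer contained 150 mM KCl, 0.1 μM calmodulin, GSH, DTT, 1 mM EGTA and CaCl2 giving 100 nM or 30 μM free Ca2+. Non-specific binding was defined with 40 μM unlabeled ryanodine. Bound ligand was filtered and counted by scintillation, and expressed relative to DMSO. Three SR batches, triplicates.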"}, "U2OS cells": {"tested_on": "U2OS cells", "assay": "cADPR microinjection into single U2OS cells expressing GCaMP-6M", "format": "cell-based, human", "settings": "5 μM preincubation; cADPR 30 μM pipette concentration", "outline": "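U2OS cells were transfected with GCaMP-6M two days prior, seeded on collagen dishes and perfused with Ca2+-free HBSS. Cells in 5 μM test compound or 0.05% DMSO were microinjected with intracellular buffer (110 mM KCl, 10 mM NaCl, 20 mM HEPES, pH 7.2) containing vehicle or cADPR, giving about 300 nM intracellular. Spinning-disk imaging (ex 488 nm) gave peak ΔF/F0 and area under curve. Data from three independent experiments, mean ± stdev.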"}, "[5]": {"tested_on": "cADPR-sensitive Ca^2+ stores", "format": "biochemical, Strongylocentrotus purpuratus", "settings": "≤100μM"}, "[6]": {"tested_on": "NAADP-evoked Ca^2+ release", "assay": "NAADP-evoked Ca2+ release in sea urchin egg homogenate", "format": "biochemical, Strongylocentrotus purpuratus", "settings": "NAADP 200 nM; at concentrations completely inhibiting cADPR-evoked signals"}, "RyR2": {"target": "RyR2 (Sus scrofa, UniProt A0A5G2R1W3)", "sequence (A0A5G2R1W3 20-4900)": "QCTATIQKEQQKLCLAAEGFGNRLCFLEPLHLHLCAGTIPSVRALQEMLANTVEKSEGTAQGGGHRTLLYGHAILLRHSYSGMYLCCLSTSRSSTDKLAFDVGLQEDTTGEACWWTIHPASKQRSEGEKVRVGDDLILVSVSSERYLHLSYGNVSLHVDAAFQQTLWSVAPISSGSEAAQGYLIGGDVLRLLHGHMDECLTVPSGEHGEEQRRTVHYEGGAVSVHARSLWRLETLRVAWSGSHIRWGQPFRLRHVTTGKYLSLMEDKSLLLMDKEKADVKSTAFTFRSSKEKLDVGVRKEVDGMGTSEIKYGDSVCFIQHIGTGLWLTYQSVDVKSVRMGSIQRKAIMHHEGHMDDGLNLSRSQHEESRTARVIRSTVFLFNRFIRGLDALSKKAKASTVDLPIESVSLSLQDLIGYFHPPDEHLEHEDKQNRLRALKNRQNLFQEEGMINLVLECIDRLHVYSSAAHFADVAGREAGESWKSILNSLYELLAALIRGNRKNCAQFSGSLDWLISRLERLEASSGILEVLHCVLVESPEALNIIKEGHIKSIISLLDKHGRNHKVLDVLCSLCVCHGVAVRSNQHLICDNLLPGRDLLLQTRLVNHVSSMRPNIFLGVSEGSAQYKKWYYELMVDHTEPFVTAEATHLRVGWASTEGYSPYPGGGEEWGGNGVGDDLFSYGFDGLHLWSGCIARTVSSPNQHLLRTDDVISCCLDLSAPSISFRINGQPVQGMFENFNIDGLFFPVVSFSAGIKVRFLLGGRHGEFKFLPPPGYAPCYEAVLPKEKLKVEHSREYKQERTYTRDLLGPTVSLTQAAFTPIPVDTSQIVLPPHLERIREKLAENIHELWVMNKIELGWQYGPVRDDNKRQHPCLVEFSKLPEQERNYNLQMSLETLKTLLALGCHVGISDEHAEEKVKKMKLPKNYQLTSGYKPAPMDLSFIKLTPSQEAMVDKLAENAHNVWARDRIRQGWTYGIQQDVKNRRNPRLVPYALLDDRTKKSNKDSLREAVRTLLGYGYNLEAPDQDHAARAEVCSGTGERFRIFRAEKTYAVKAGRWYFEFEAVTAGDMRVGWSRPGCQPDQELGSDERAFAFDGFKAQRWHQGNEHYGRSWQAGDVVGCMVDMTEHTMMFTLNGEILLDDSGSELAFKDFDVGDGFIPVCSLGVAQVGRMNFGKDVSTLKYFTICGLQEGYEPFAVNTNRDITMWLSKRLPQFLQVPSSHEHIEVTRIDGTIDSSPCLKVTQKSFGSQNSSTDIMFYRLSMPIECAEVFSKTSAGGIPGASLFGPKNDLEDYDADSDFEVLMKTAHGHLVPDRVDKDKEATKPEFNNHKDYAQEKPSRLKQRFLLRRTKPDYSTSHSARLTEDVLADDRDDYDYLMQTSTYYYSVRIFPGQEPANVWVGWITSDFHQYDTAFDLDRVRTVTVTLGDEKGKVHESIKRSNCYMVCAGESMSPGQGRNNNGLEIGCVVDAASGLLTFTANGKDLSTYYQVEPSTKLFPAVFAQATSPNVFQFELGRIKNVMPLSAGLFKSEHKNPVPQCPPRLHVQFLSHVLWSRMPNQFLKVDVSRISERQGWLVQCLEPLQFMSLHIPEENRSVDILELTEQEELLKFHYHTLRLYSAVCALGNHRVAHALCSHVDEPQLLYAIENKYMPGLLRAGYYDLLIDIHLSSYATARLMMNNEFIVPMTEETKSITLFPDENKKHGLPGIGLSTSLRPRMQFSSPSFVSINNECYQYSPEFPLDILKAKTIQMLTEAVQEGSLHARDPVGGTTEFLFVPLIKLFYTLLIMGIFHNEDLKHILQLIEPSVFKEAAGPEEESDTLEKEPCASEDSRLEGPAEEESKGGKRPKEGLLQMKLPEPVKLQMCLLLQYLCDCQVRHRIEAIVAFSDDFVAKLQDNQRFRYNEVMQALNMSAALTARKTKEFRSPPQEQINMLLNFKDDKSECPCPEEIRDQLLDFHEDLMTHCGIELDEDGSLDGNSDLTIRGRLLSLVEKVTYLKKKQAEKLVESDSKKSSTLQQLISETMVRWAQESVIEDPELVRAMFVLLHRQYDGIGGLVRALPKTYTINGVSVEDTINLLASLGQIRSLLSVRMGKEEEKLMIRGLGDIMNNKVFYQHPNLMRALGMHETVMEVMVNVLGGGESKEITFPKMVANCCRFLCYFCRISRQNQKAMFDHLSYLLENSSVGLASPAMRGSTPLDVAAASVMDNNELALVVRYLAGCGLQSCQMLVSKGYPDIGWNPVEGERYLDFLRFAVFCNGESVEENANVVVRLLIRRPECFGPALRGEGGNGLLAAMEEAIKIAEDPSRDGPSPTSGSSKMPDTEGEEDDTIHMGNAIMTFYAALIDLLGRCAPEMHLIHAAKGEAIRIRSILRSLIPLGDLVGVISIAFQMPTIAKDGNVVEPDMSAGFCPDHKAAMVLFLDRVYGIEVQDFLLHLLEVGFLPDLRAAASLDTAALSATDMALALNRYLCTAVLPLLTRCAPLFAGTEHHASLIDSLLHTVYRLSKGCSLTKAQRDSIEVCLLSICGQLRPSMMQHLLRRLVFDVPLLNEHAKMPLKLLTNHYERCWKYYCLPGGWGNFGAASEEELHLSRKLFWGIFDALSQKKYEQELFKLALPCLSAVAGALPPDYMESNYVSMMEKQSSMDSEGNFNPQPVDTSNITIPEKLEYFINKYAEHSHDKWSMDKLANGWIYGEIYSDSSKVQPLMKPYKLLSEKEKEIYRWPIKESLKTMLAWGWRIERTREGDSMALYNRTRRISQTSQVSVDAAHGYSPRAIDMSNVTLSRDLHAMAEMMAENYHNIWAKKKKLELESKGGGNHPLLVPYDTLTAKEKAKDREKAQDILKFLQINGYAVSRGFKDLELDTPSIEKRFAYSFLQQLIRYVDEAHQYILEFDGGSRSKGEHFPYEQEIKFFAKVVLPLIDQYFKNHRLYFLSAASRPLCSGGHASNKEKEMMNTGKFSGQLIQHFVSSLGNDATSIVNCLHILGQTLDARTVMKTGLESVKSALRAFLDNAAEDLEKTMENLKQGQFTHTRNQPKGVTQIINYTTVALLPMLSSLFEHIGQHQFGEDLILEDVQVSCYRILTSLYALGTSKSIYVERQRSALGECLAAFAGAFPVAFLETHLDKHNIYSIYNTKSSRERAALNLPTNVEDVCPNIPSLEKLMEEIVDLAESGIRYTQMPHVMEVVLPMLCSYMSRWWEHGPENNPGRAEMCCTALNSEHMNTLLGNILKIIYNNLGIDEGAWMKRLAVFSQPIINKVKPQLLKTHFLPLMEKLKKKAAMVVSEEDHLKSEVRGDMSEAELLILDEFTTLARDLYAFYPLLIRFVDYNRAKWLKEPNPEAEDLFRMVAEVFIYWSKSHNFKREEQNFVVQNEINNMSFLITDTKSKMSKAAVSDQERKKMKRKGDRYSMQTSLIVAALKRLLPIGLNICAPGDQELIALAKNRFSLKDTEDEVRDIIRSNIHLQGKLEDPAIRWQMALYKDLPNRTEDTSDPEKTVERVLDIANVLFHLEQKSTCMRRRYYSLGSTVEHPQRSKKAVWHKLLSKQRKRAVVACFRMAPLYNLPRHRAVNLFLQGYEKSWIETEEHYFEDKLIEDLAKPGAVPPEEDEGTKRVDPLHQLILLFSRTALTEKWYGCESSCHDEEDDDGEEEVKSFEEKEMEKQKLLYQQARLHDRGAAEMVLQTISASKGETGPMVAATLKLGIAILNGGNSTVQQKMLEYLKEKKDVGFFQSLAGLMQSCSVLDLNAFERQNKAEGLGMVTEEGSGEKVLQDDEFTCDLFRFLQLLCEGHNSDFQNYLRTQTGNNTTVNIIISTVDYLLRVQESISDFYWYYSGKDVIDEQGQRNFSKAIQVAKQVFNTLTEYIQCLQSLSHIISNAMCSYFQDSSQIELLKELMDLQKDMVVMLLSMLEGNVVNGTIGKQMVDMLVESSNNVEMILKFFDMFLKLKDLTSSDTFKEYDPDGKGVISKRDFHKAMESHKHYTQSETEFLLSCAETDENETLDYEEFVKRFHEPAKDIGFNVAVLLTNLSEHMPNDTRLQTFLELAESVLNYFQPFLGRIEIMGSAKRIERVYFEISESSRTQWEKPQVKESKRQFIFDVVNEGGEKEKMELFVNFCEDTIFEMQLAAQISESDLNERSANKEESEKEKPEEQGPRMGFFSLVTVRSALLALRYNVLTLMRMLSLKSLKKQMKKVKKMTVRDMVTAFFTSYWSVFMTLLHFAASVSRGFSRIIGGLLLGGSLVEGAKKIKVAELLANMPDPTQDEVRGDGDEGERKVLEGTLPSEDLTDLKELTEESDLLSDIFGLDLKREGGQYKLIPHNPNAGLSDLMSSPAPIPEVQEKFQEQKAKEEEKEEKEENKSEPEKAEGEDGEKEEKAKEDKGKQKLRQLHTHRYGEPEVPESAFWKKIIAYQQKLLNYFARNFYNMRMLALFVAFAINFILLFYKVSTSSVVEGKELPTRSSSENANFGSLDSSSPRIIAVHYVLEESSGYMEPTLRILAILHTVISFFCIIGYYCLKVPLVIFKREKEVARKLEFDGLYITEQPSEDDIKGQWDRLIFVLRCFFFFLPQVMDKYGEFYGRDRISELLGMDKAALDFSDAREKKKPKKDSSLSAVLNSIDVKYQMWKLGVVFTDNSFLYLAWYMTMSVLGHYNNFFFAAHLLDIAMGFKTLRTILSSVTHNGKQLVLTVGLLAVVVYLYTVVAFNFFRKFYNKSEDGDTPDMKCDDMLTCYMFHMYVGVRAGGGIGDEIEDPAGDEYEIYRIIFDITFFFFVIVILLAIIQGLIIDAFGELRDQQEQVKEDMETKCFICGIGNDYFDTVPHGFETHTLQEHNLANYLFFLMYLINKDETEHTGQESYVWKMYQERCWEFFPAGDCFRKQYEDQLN", "assay": "[3H]-ryanodine binding to cardiac SR vesicles", "design": "species or system porcine", "outline": "as §2"}, "[7]": {"tested_on": "human induced pluripotent stem cells (iPSCs)", "assay": "cardiomyocyte differentiation of induced pluripotent stem cells", "format": "cell-based", "settings": "1 μM for 5 days, versus control cultures", "outline": "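Human iPSCs derived from dermal fibroblasts were grown on Matrigel in mTeSR1 and differentiated by Wnt modulation (CHIR, then 5 μM IWP-4 at day 3). From day 0 they received 1 μM test compound (from a 10 mM DMSO stock) or DMSO for 23 h or 5 days. Troponin T-positive cells per Hoechst-stained nuclei were counted at day 8 or 15. Western blot troponin T was normalized to GAPDH as % vehicle. Three independent experiments, mean ± stdev.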"}, "[8]": {"tested_on": "RyRs (caffeine-evoked Ca^2+ release)", "assay": "caffeine-evoked Ca2+ release in sea urchin egg homogenate", "format": "biochemical, Strongylocentrotus purpuratus", "settings": "caffeine 15 mM", "outline": "as §1"}, "IP3-evoked Ca^2+ release": {"tested_on": "IP3-evoked Ca^2+ release", "assay": "IP3-evoked Ca2+ release in sea urchin egg homogenate", "format": "biochemical, Strongylocentrotus purpuratus", "settings": "IP3 500 nM; at concentrations completely inhibiting cADPR-evoked signals"}}}
{"compound": "8-Br-cADPR", "values": [{"measurement": "effect on generation of cardiomyocytes", "setting": "[1]", "result": "promoted the generation of cardiomyocytes"}]}
{"compound": "N=c1c2cc(Br)n3c2ncn1[C@@H]1O[C@H](COP(=O)(O)OP(=O)(O)OC[C@H]2O[C@@H]3C(O)[C@H]2O)C(O)C1O", "note": "(some centres unmarked) [8-Br-7-deaza-cADPR]", "values": [{"measurement": "mode of inhibition of cADPR action", "setting": "[2]", "result": "competitive inhibitors"}]}
{"compound": "CNc1ccc2oc(C[C@H]3O[C@@]4(CC[C@H]3C)O[C@H]([C@H](C)C(=O)c3ccc[nH]3)[C@H](C)C[C@H]4C)nc2c1C(=O)O", "note": "[A23187]", "values": [{"measurement": "effect on cADPR-evoked Ca2+ responses in primary screen", "setting": "[2]; 25 μM, positive control", "result": "inhibited"}, {"measurement": "effect on NAADP-evoked Ca2+ responses in screen", "setting": "[3]", "result": "inhibited"}]}
{"compound": "CC1=C(C(=O)OC2CCCCC2)C(c2ccc([N+](=O)[O-])cc2)C2=C(CC(C)(C)CC2=O)N1", "note": "(centres unmarked) [FLI-06, cyclohexyl 2,7,7-trimethyl-4-(4-nitrophenyl)-5-oxo-1,4,5,6,7,8-hexahydroquinoline-3-carboxylate]", "values": [{"measurement": "effect on ryanodine-evoked Ca2+ release", "setting": "[4]", "result": "blocked"}, {"measurement": "effect on [3H]-ryanodine binding", "setting": "RyR1; contracting 30 μM free Ca2+", "result": "inhibited"}, {"measurement": "effect on [3H]-ryanodine binding", "setting": "RyR1; relaxed 100 nM free Ca2+", "result": "inhibited"}, {"measurement": "effect on cADPR-evoked Ca2+ transient", "setting": "U2OS cells", "result": "reduced"}, {"measurement": "intrinsic agonist activity (Ca2+ elevation without cADPR)", "setting": "[5]", "result": "did not result from any intrinsic agonist activity"}, {"measurement": "effect on NAADP-evoked Ca2+ release", "setting": "[6]", "result": "did not impact"}, {"measurement": "effect on [3H]-ryanodine binding", "setting": "RyR2; contracting 30 μM free Ca2+", "result": "inhibited"}, {"measurement": "effect on [3H]-ryanodine binding", "setting": "RyR2; relaxed 100 nM free Ca2+", "result": "inhibited"}, {"measurement": "effect on cADPR-evoked Ca2+ signals", "setting": "[2]; cADPR 300 nM", "result": "blocked"}, {"measurement": "mode of inhibition of cADPR action", "setting": "[2]", "result": "non-competitive inhibition"}, {"measurement": "IC50", "setting": "[2]; read-out: IC50, inhibition of cADPR-evoked Ca2+ release, sea urchin egg homogenate, cADPR 300 nM", "result": "260 ± 23", "unit": "nM"}, {"measurement": "contraction phenotype", "setting": "[7]", "result": "earlier contraction phenotype"}, {"measurement": "expression of cardiomyocyte-specific troponin T", "setting": "[7]", "result": "enhanced expression"}, {"measurement": "effect on caffeine-evoked Ca2+ release", "setting": "[8]", "result": "blocked"}, {"measurement": "effect on IP3-evoked Ca2+ release", "setting": "IP3-evoked Ca^2+ release", "result": "did not impact"}]}
{"compound": "N=c1c2ncn3c2ncn1[C@@H]1O[C@H](COP(=O)(O)OP(=O)(O)OC[C@H]2O[C@@H]3[C@H](O)[C@@H]2O)[C@@H](O)[C@H]1O", "note": "[cADPR, cyclic adenosine 5′-diphosphate ribose]", "values": [{"measurement": "effect on [3H]-ryanodine binding", "setting": "RyR1; contracting 30 μM free Ca2+", "result": "did not elicit any effects"}, {"measurement": "effect on [3H]-ryanodine binding", "setting": "RyR1; relaxed 100 nM free Ca2+", "result": "did not elicit any effects"}, {"measurement": "effect on [3H]-ryanodine binding", "setting": "RyR2; contracting 30 μM free Ca2+", "result": "did not elicit any effects"}, {"measurement": "effect on [3H]-ryanodine binding", "setting": "RyR2; relaxed 100 nM free Ca2+", "result": "did not elicit any effects"}]}
{"compound": "COC(=O)C1=C(C)NC(C)=C(C(=O)OC)C1c1ccccc1[N+](=O)[O-]", "note": "[nifedipine, dimethyl 2,6-dimethyl-4-(2-nitrophenyl)-1,4-dihydropyridine-3,5-dicarboxylate]", "values": [{"measurement": "inhibition of cADPR-evoked Ca2+ signals", "setting": "[2]; 25 μM", "result": "~3", "unit": "%"}]}
{"compound": "COCCOC(=O)C1=C(C)NC(C)=C(C(=O)OC(C)C)C1c1cccc([N+](=O)[O-])c1", "note": "(centres unmarked) [nimodipine, 3-O-(2-methoxyethyl) 5-O-propan-2-yl 2,6-dimethyl-4-(3-nitrophenyl)-1,4-dihydropyridine-3,5-dicarboxylate]", "values": [{"measurement": "inhibition of cADPR-evoked Ca2+ signals", "setting": "[2]; 25 μM", "result": "~5", "unit": "%"}]}
{"compound": "NC(=S)c1ccc[n+]([C@@H]2O[C@H](COP(=O)([O-])OP(=O)(O)OC[C@H]3O[C@@H](n4cnc5c(N)ncnc54)[C@H](OP(=O)(O)O)[C@@H]3O)[C@@H](O)[C@H]2O)c1", "note": "[thio-NADP]", "values": [{"measurement": "effect on NAADP-evoked Ca2+ responses in screen", "setting": "[3]", "result": "selectively desensitized"}]}
